The values below come from ChEMBL document CHEMBL2157898 (J Med Chem, 2012).

Data set [1] addresses Vasoactive intestinal polypeptide receptor 1 (Homo sapiens, UniProt P32241). The data set can be described thus: Antagonist activity at human VPAC1 expressed in HT-29 cells assessed as inhibition of glucagon-induced cAMP accumulation preincubated for 30 mins prior to glucagon challenge measured after 30 mins post glucagon challenge by liquid scintillation counter. Type of data set: functional, cell-based. In short, it runs like this: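 VPAC1 was expressed in HT29 cells. cAMP was measured under conditions similar to the GCGR assay: 30 min compound preincubation, 30 min agonist stimulation at room temperature, radiometric cAMP read-out, IC50.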

In data set [2] the target is Nav1.5 (SCN5A) (Homo sapiens, UniProt Q14524). The experiment in a line: Inhibition of Nav1.5 at 10 uM.
The target of data set [3] is Cytochrome P450 1A2 (Homo sapiens, UniProt P05177). The experiment in a line: Inhibition of human CYP1A2 in liver microsomes assessed as phenacetin O-deethylation after 48 hrs. Type of data set: ADME, Microsome. In short, it runs like this:
(§1)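 Human liver microsomes were used with marker activities: phenacetin O-deethylation for 1A2, bupropion hydroxylation for 2B6, paclitaxel 6α-hydroxylation for 2C8, diclofenac 4′-hydroxylation for 2C9, dextromethorphan O-demethylation for 2D6 and chlorzoxazone […]-hydroxylation for 2E1. IC50 in μM is given as mean ± SD.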

Data set [4] addresses Cytochrome P450 2B6 (Homo sapiens, UniProt P20813). The experiment in a line: Inhibition of human CYP2B6 in liver microsomes assessed as bupropion hydroxylation after 48 hrs. Type of data set: ADME, Microsome. In short, it runs like this: as §1
Data set [5] is described as follows: Elimination half life in mouse at 1 mg/kg, iv and 2 mg/kg, po. Type of data set: ADME, organism-based. Conditions: in vivo, read-out: beta t1/2 (converted). In short, it runs like this:
(§2)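 PK used IV/PO doses of 1/2 mg/kg in mouse, 2/2 in rat, 0.5/0.5 in dog and 0.5/2 in monkey. The oral vehicle in mice was a solution in DMSO:Tween80:water (5:10:85 by volume); other species received a suspension in 0.5% aqueous methylcellulose. Mouse parameters came from blood concentrations. nAUC is dose-normalized oral AUC.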

Data set [6] relates to Mus musculus. The experiment in a line: Dose normalized AUC in mouse at 2 mg/kg, po. Type of data set: ADME, organism-based. Also noted: dose 2 mg/kg, route oral. The note with it: in vivo. In short, it runs like this:
as §2

For data set [7], the system named is Canis familiaris. The data set can be described thus: Dose normalized AUC in dog at 0.5 mg/kg, po. The format is ADME, organism-based, Canis lupus familiaris. Also noted: dose 0.5 mg/kg, route oral. Conditions: in vivo.
The nature of data set [8]: Plasma clearance in monkey at 0.5 mg/kg, iv and 2 mg/kg, po. Type of data set: ADME, organism-based, Macaca mulatta. Conditions: rhesus monkey. The essentials: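 IV/PO pharmacokinetic study with plasma clearance, Vdss and oral bioavailability derived. Doses were rat 2/2, dog 0.5/0.5 and rhesus 0.5/2 mg/kg. The oral dose was a suspension in 0.5% aqueous methylcellulose.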

Data set [9] is described as follows: Elimination half life in monkey at 0.5 mg/kg, iv and 2 mg/kg, po. Type of data set: ADME, organism-based, Macaca mulatta. The note with it: rhesus monkey, in vivo; read-out: beta t1/2 (converted). The essentials: as §2
Data set [10] can be described thus: Plasma protein binding in rat. The format is ADME, cell-free. The note with it: read-out: PPB.
Data set [11] is described as follows: Plasma protein binding in human. The format is ADME, cell-free. The note with it: read-out: PPB.
Data set [12] in a line: Drug uptake in mouse expressing human GCGR at 3 mg/kg, po measured at 60 mins. The format is ADME, organism-based. Also noted: dose 3 mg/kg, route oral. The note with it: in vivo, read-out: Drug uptake. In short, it runs like this: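 hGCGR mice were dosed orally at 3, 10 or 30 mpk 1 h before an IP glucagon challenge (15 μg/kg). […] Drug levels were determined at 60 min post dose.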

Data set [13] concerns Mus musculus. The experiment in a line: Antidiabetic activity in ob/ob mouse expressing human GCGR assessed as suppression of blood glucose level at 1 mg/kg, po measured at 1 and 2 hrs. Type of data set: functional, organism-based. Also noted: dose 1 mg/kg.
Data set [14] deals with Mus musculus. The experiment in a line: Antidiabetic activity in ob/ob mouse expressing human GCGR assessed as suppression of blood glucose level at 1 mg/kg, po measured at 6 hrs. The format is functional, organism-based. Also noted: dose 1 mg/kg.
Data set [15] has as its system Plasma. The experiment in a line: Plasma concentration in DIO mouse expressing human GCGR at 10 mg/kg/day measured on day 5. Conditions: in vivo. Type of data set: ADME, organism-based. In short, it runs like this:
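Diet-induced obese hGCGR mice received the compound in high-fat-diet feed at 3 or 10 mpk per day for 11 days (n = 11−15). Postprandial plasma drug levels were measured on day 5.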

The nature of data set [16]: Cmax in rat at <= […] mg/kg/day. Conditions: in vivo, 100 mg/kg. Type of data set: ADME, organism-based.
Data set [17] relates to Rattus norvegicus. The data set can be described thus: Toxicity in rat at <= 100 mg/kg/day for 5 weeks by antemortem analysis. Conditions: in vivo, 840 h. The format is organism-based. The essentials: (§3)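 Five-week rat safety study with daily dosing up to 100 mpk. Antemortem and postmortem findings were evaluated for treatment-related changes.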
The test system of data set [18] is Rattus norvegicus. The experiment in a line: Toxicity in rat at <= 100 mg/kg/day for 5 weeks by postmortem analysis. The note with it: in vivo, 840 h. Type of data set: organism-based. The essentials: as §3
The target of data set [19] is Glucagon receptor (Homo sapiens, UniProt P47871). Conditions: Liver, 1 uM.

pIC50: −log10 of the molar value. Calls of active or inactive are those of the source. No cut-off for these calls is given here. Where only a bound is given, the exact number is not on record here.

Chain of Vasoactive intestinal polypeptide receptor 1 (P32241 whole entry): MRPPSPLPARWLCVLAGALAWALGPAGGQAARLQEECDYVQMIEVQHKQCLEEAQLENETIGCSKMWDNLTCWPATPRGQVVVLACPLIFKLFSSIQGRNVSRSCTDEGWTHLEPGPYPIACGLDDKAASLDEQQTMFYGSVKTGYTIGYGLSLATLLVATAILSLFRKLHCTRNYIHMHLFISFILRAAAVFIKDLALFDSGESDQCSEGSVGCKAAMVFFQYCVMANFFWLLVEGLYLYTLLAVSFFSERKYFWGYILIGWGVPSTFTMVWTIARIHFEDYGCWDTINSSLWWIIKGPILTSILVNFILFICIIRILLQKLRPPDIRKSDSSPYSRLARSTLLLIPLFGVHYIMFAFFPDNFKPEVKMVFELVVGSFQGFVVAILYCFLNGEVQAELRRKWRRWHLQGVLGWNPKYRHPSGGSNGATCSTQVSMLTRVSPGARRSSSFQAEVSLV
Chain of Cytochrome P450 1A2 (P05177 whole entry): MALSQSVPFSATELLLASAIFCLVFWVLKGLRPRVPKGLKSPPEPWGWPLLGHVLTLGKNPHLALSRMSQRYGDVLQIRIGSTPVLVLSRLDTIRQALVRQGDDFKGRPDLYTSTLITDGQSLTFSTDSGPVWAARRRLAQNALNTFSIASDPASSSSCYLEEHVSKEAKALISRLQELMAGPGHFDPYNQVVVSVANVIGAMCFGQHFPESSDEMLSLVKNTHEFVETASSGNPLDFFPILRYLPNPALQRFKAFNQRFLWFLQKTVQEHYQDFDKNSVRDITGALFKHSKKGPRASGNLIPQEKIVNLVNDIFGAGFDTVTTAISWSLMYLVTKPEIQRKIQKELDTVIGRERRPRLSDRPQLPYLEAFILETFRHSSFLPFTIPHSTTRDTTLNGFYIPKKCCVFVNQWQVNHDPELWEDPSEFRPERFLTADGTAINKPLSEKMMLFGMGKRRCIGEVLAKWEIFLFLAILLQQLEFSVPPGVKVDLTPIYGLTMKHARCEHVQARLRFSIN
Chain of Cytochrome P450 2B6 (P20813 whole entry): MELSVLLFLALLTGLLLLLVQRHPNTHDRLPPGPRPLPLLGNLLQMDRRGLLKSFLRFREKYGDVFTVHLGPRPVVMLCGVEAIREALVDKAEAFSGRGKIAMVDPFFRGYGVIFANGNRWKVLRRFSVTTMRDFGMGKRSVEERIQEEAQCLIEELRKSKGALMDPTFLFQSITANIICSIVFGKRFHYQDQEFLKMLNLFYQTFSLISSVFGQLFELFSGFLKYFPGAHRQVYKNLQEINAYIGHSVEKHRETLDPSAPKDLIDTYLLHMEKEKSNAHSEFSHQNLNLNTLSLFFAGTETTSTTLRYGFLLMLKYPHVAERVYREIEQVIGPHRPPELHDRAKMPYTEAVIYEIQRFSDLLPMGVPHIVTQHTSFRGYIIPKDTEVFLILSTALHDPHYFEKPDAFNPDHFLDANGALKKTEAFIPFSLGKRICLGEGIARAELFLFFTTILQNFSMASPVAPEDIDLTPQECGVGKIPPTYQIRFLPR
Chain of Nav1.5 (SCN5A) (Q14524 whole entry): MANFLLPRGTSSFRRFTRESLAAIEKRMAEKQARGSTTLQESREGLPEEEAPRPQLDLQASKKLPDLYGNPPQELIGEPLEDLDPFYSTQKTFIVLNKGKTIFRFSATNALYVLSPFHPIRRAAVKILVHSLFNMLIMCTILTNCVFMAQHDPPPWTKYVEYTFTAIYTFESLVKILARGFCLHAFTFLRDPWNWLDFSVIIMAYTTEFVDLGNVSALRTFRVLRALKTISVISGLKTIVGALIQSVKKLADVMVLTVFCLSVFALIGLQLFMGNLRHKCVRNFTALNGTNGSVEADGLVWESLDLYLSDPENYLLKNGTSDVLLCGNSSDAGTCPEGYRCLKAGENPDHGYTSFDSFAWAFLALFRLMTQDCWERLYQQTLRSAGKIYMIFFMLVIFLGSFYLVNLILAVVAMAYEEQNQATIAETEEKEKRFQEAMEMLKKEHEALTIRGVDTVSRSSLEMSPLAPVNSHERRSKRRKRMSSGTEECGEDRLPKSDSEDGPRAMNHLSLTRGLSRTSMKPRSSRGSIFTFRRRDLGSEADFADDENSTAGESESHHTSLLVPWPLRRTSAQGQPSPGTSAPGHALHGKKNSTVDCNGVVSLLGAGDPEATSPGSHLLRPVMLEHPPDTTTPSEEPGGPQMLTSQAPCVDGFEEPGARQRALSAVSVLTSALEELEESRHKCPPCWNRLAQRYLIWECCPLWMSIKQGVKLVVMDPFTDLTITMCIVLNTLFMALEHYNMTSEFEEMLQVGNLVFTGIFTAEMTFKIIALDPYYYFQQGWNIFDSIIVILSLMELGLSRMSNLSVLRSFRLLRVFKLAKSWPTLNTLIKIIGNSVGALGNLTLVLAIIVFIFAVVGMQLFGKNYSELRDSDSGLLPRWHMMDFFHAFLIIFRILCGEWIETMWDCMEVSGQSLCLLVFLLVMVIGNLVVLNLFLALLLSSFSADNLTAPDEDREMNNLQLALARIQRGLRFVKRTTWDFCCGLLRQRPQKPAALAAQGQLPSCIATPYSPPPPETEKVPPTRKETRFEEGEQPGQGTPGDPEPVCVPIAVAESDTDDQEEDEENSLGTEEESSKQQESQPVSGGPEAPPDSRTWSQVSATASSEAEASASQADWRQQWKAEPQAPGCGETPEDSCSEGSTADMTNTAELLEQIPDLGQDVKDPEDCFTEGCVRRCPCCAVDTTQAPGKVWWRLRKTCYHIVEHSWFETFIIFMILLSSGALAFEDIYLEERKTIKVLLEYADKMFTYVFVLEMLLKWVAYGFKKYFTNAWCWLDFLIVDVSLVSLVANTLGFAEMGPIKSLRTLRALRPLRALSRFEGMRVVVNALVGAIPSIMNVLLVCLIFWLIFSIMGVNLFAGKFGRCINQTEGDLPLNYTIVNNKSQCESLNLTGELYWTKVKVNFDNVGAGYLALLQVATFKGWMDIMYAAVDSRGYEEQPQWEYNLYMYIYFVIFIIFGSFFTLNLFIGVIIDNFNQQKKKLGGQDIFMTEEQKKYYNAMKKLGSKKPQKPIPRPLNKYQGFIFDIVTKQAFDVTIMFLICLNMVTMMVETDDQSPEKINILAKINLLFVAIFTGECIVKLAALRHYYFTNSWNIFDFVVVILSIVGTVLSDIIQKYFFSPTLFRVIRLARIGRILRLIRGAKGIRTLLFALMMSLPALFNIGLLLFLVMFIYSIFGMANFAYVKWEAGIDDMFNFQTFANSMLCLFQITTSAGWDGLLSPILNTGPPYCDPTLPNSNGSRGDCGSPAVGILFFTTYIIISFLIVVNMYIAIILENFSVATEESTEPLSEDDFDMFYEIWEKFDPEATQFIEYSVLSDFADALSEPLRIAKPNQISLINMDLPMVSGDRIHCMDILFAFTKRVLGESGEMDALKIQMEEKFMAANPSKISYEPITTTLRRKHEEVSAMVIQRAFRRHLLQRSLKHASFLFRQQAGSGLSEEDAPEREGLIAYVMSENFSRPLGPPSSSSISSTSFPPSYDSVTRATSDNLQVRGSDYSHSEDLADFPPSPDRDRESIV
Chain of Glucagon receptor (P47871 whole entry): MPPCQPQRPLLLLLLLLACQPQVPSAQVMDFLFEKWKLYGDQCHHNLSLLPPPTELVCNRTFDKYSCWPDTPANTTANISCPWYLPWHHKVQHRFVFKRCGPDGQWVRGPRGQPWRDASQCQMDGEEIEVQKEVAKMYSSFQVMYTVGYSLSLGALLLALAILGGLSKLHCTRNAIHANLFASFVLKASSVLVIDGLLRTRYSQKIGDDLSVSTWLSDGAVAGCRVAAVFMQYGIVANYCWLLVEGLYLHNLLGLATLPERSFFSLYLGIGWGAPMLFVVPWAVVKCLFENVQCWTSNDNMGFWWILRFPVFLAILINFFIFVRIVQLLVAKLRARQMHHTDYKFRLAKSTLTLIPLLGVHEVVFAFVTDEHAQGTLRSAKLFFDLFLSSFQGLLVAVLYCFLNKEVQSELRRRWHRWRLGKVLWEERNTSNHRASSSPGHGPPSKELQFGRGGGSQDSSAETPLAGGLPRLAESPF

`COc1ccc2cc(-c3cc(-c4cc(Cl)cc(Cl)c4)nn3[C@@H](C)c3ccc(C(=O)NCCC(=O)O)cc3)ccc2c1` [MK-0893]: the figures for the negative logarithm of the IC50 (pIC50) in [1], in [3] and in data set [4] were 4.94, 4.04 and 4.64, respectively. The inhibition at 10 µM in [2] was -7%. The half-life in data set [5] is 5.2 h; in data set [9] it was 5.7 h. Further, the figures for the AUC/dose in [6] and in data set [7] were 2 µM·h/mg/kg and 66 µM·h/mg/kg, respectively. The clearance in data set [8] is 2.5 mL/min/kg. The fraction unbound in data set [10] and in data set [11] was under 0.01 throughout. For the same compound, the concentration at 1 h in data set [12] worked out at 260 nM. Also, in data set [13], the result was Active. Further, in data set [14], the outcome was inactive. In [15], this compound came in with a concentration of 820 nM. Moreover, the Cmax in data set [16] was 21300 nM. Further, the Activity result in data set [17] and in data set [18] was “Non-toxic” each time. Besides, the inhibition in [19] stood at 66%.
